Three compounds from ChEMBL document CHEMBL1153905, “Functionalized 3-benzylidene-indolin-2-ones: inducers of NAD(P)H-quinone oxidoreductase 1 (NQO1) with antiproliferative activity” (Bioorg Med Chem, 2009) can be followed below.

One may read the IC50 as the concentration needed to halve the response being measured. Broadly, the fold induction is the signal under treatment as a multiple of the control signal.

In data set [1] the test system is HCT-116. The data set can be described thus: Cell cycle arrest in human HCT116 cells released from G1 block assessed as accumulation at G2/M phase at 30 uM after 24 hrs by flow cytometry. Format: functional. In general terms: Flow cytometry measures light scatter and fluorescence of single cells or particles in a stream.
In data set [2] the test system is HCT-116. As to the kind of experiment: Cell cycle arrest in human HCT116 cells released from G1 block assessed as accumulation at S phase at 30 uM after 24 hrs by flow cytometry. Type of data set: functional.
For data set [3], the system named is MCF7. The data set can be described thus: Selectivity ratio of IC50 for human CCL186 cells to IC50 for human MCF7 cells. Put shortly:
(§1)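 MTT assay. MCF7 and CCL186 cells were grown in EMEM/10% FBS, HCT116 in McCoy's 5A/10% FBS. Seeding was 10,000 (MCF7), 4000 (HCT116) and 5000 (CCL186) cells per well, 24 h. Compound exposure was 72 h, DMSO ≤1% final. MTT 0.5 mg/ml for 3 h, formazan dissolved in DMSO, A590. IC50 came from sigmoidal survival curves, with 3 separate occasions per concentration. Ratio = IC50 CCL186 / IC50 of the cancer line.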

Data set [4] is described as follows: Antiproliferative activity against human CCL186 cells after 72 hrs by MTT assay. Format: cell-based. To be noted: CCL186, 72 h. Put shortly: (§2)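 Cells seeded at 10,000 (MCF7), 4000 (HCT116) or 5000 (CCL186) per well and grown 24 h; MCF7 and CCL186 in EMEM with pyruvate, glutamine, 10% FBS; HCT116 in McCoy's 5A with 10% FBS. Compounds from DMSO stocks (≤1% DMSO final), 72 h exposure; MTT 0.5 mg/ml for 3 h, formazan in DMSO read at 590 nm. IC50 from sigmoidal survival curve, three separate occasions.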
On the technique in general: Formazan colour is commonly taken as a measure of viable cells.

In data set [5] the test system is HCT-116. The data set can be described thus: Cell cycle arrest in human HCT116 cells released from G2 block assessed as accumulation at G2/M phase at 30 uM after 24 hrs by flow cytometry. Format: functional.
Data set [6] deals with HCT-116. As to the kind of experiment: Cell cycle arrest in human HCT116 cells released from G2 block assessed as accumulation at S phase at 30 uM after 24 hrs by flow cytometry. Type of data set: functional.
The nature of data set [7]: Cytotoxicity against mouse Hepa-1c1c7 cells after 48 hrs by MTT assay. Type of data set: cell-based. To be noted: hepa-1c1c7, 48 h. Put shortly: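 Murine hepatoma cells in α-MEM with 10% heat- and charcoal-treated fetal calf serum, passages 6–17; MTT read-out as for the cancer lines but with 48 h compound exposure. Highest concentration tested 25 µM. IC50 from survival-versus-concentration curve; mean and SD, n = 3.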

A short description of data set [8]: Selectivity ratio of IC50 for human CCL186 cells to IC50 for human HCT116 cells. Type of data set: ADME, cell-based, HCT-116. To be noted: CCL186 cells and HCT116 cells, read-out: Ratio IC50. Put shortly: as §1
Data set [9] has as its system HCT-116. As to the kind of experiment: Cell cycle arrest in human HCT116 cells released from G1 block assessed as accumulation at G1 phase at 30 uM after 24 hrs by flow cytometry. Type of data set: functional.
Data set [10] deals with HCT-116. As to the kind of experiment: Cell cycle arrest in human HCT116 cells released from G2 block assessed as accumulation at G1 phase at 30 uM after 24 hrs by flow cytometry. Format: functional.
Data set [11] concerns HCT-116. The data set can be described thus: Antiproliferative activity against human HCT116 cells after 72 hrs by MTT assay. Format: functional, cell-based. To be noted: HCT-116, 72 h. Put shortly:
as §2

Data set [12] concerns HCT-116. The data set can be described thus: Cell cycle arrest in human HCT116 cells released from G1 block assessed as accumulation at sub G1 phase at 30 uM after 24 hrs by flow cytometry. Format: functional.
Data set [13] has as its system HCT-116. The data set can be described thus: Cell cycle arrest in human HCT116 cells released from G2 block assessed as accumulation at sub G1 phase at 30 uM after 24 hrs by flow cytometry. Type of data set: functional.
The subject of data set [14] is MCF7. The data set can be described thus: Antiproliferative activity against human MCF7 cells after 72 hrs by MTT assay. Type of data set: functional, cell-based. To be noted: MCF7, 72 h. Put shortly: as §2
The test system of data set [15] is HCT-116. As to the kind of experiment: Cell cycle arrest in human HCT116 cells released from G2 block assessed as accumulation at sub G1 phase at 10 uM after 24 hrs by flow cytometry. Format: functional.
Data set [16] relates to HCT-116. The data set can be described thus: Cell cycle arrest in human HCT116 cells released from G1 block assessed as accumulation at sub G1 phase at 10 uM after 24 hrs by flow cytometry. Format: functional.
The target in data set [17] is NAD(P)H dehydrogenase [quinone] 1 (Mus musculus) (UniProt Q64669). As to the kind of experiment: Induction of NQO1 activity in mouse Hepa-1c1c7 cells assessed as induction ratio at 0.05 uM after 48 hrs by MTT assay relative to control. Format: cell-based. Put shortly: (§3)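 Hepa1c1c7 cells, 10,000 per well, 24 h, were then treated 48 h (DMSO ≤0.5%). Digitonin/EDTA lysates were assayed for menadione-dependent MTT-formazan formation using a G6P/G6PDH NADPH-generating mix with FAD at pH 7.4. The reaction ran 5 min, was stopped with dicoumarol, and read at A590. Degree of induction = (A test − blank)/(A control − blank). Ratios were read off the induction–concentration plot at the EROD test concentration.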

In data set [18] the test system is HCT-116. As to the kind of experiment: Cell cycle arrest in human HCT116 cells released from G2 block assessed as accumulation at G2/M phase at 10 uM after 24 hrs by flow cytometry. Type of data set: functional.
Data set [19] has as its target T1, CYP1A1 (Mus musculus, UniProt P00184).
T1 sequence (P00184 whole entry): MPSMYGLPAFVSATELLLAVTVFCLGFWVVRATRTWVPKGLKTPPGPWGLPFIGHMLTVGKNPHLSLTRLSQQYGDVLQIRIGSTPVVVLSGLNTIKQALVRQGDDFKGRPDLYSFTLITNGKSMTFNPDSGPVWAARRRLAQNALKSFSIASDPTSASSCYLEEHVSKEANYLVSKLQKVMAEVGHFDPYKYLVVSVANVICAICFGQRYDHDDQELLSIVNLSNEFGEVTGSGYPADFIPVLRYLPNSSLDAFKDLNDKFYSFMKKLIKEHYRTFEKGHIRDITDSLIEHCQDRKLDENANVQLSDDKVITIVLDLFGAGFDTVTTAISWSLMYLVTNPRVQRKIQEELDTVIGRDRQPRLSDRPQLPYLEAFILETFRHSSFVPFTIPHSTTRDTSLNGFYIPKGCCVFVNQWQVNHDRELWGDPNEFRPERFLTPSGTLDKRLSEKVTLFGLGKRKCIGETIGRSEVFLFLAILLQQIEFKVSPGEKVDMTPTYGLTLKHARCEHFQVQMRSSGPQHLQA
As to the kind of experiment: Induction of CYP1A1 activity in mouse Hepa-1c1c7 cells assessed as induction ratio at 0.05 uM after 48 hrs by EROD assay relative to control. Type of data set: ADME, cell-based. Put shortly: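 About 10,000 Hepa1c1c7 cells/well cultured 24 h, then compound (0.5% DMSO final) for 48 h, at roughly 4 × the concentration doubling NQO1 activity. After PBS wash, cells given 5 µM 7-ethoxyresorufin plus 2 mM salicylamide, 37 °C, 40 min; resorufin fluorescence ex 530/em 590 nm, corrected for compound fluorescence. Ratio = (treated − blank)/(DMSO control − blank); mean ± SD, n = 3.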

The test system of data set [20] is HCT-116. As to the kind of experiment: Cell cycle arrest in human HCT116 cells released from G2 block assessed as accumulation at G1 phase at 10 uM after 24 hrs by flow cytometry. Type of data set: functional.
Data set [21] has as its system HCT-116. The data set can be described thus: Cell cycle arrest in human HCT116 cells released from G1 block assessed as accumulation at G1 phase at 10 uM after 24 hrs by flow cytometry. Format: functional.
Data set [22] has as its system HCT-116. As to the kind of experiment: Cell cycle arrest in human HCT116 cells released from G1 block assessed as accumulation at S phase at 10 uM after 24 hrs by flow cytometry. Format: functional.
Data set [23] deals with HCT-116. As to the kind of experiment: Cell cycle arrest in human HCT116 cells released from G1 block assessed as accumulation at G2/M phase at 10 uM after 24 hrs by flow cytometry. Format: functional.
Data set [24] deals with HCT-116. As to the kind of experiment: Cell cycle arrest in human HCT116 cells released from G2 block assessed as accumulation at S phase at 10 uM after 24 hrs by flow cytometry. Format: functional.
The target of data set [25] is T1, CYP1A1. The data set can be described thus: Induction of CYP1A1 activity in mouse Hepa-1c1c7 cells assessed as induction ratio at 0.01 uM after 48 hrs by EROD assay relative to control. Type of data set: ADME, cell-based.
Data set [26] addresses NAD(P)H dehydrogenase [quinone] 1 (Mus musculus) (UniProt Q64669). The data set can be described thus: Induction of NQO1 activity in mouse Hepa-1c1c7 cells assessed as drug level required to double basal enzyme activity after 48 hrs by MTT assay. Type of data set: cell-based. Put shortly: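 Hepa1c1c7 cells were grown in α-MEM with charcoal-treated FCS, 10,000 per well, 24 h. Compound was given 48 h (DMSO ≤0.5%) over a 10–100-fold range below cytotoxic levels, up to 25 µM. Cells were lysed with digitonin/EDTA. NQO1 was assayed by menadione-driven MTT reduction (G6P/G6PDH/NADP, FAD, Tris pH 7.4), quenched with dicoumarol, A590. CD is the concentration doubling basal activity, taken from the induction–concentration plot; mean ± SD, n = 3.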

The target is the same in data set [27]. The data set can be described thus: Induction of NQO1 activity in mouse Hepa-1c1c7 cells assessed as induction ratio at 0.01 uM after 48 hrs by MTT assay relative to control. Format: cell-based. Put shortly: as §3
Data set [28] is described as follows: Ratio of induction of NQO1 activity to induction of CYP1A1 activity in mouse Hepa-1c1c7 cells at 0.01 uM after 48 hrs.

NAD(P)H dehydrogenase [quinone] 1 (Mus musculus), sequence (Q64669 whole entry): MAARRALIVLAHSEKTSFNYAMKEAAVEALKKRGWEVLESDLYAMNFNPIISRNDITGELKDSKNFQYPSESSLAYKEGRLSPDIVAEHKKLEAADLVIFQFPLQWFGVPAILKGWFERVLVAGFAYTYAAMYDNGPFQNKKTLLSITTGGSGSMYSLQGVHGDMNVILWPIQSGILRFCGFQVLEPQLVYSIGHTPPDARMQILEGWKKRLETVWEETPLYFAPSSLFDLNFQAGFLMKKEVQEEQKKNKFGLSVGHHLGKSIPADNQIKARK

Regarding `O=C1Nc2ccccc2/C1=C\c1cccc2ccccc12`, the Activity in the data set with HCT-116 [1] worked out at 38.42%; in the data set on HCT-116 [2], 26.91%; in the data set with HCT-116 [5], 28.26%; with HCT-116 [6], 14.61%; with HCT-116 [9] it was 32.69%; with HCT-116 [10], 51.32%. In addition, the Activity with HCT-116 [12] was 2.96%; with HCT-116 [13], 5.68%. Also, in the data set with MCF7 [3], the “Ratio IC50” value is given as 6.4. Besides, the IC50 in data set [4] stood at 25 µM; in data set [7] it was 18.6 µM; in the data set with HCT-116 [11], 3.9 µM; with MCF7 [14], 19.6 µM. In [8], the selectivity ratio worked out at 1.3.

Take `COc1ccc(OC)c(/C=C2/C(=O)Nc3ccccc32)c1`: the “Ratio IC50” value in the data set with MCF7 [3] is on record as 3.5. Besides, the Activity in the data set with HCT-116 [15] stood at 9.83%; in the data set on HCT-116 [16], 2.64%; in the data set on HCT-116 [18], 34.26%; in the data set with HCT-116 [20], 39.33%; with HCT-116 [21], 24.24%; with HCT-116 [22], 26.68%. For the same compound, the Activity in the data set with HCT-116 [23] is reported as 46.51%; with HCT-116 [24], 16.68%. For the same compound, the IC50 in [4] was 18.1 µM; in [7], > 25 µM; with HCT-116 [11] it was 5.1 µM; in the data set with MCF7 [14] it was 7.7 µM. Further, the selectivity ratio in data set [8] was 2.4. Besides, the Ratio in [17] came to 3.32. The fold induction at 48 h, 0.05 µM at CYP1A1 [19] stood at 3.08.

Regarding `O=c1cc(-c2ccccc2)oc2ccc3ccccc3c12` [BETA-NAPHTHOFLAVONE], the fold induction at 48 h, 0.01 µM at CYP1A1 [25] came out at 1.13. In addition, in data set [26], the CD came out at 0.028 µM. In addition, the Ratio is 1.83 in [27] and 1.62 in [28].
